Measured values as given in ChEMBL document CHEMBL2331178, “Novel pyridinone derivatives as non-nucleoside reverse transcriptase inhibitors (NNRTIs) with high potency against NNRTI-resistant HIV-1 strains” (J Med Chem, 2013).

What was measured:
[1] = target: Human immunodeficiency virus type 1 reverse transcriptase (Human immunodeficiency virus 1, UniProt Q72547); assay: Inhibition of HIV1 reverse transcriptase after 1 hr by colorimetric assay
Procedure, shortened: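 Purified recombinant wild-type RT with poly(rA)/oligo(dT)16 template-primer and serial inhibitor concentrations. Incubated 1 h at 37 °C. Incorporated biotin detected with streptavidin-alkaline phosphatase and PNPP (30 min, 37 °C), read colorimetrically.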

[2] = Selectivity index, ratio of CC50 for human TZM-bl cells to EC50 for Human immunodeficiency virus 1 SF33 infected in human TZM-bl cells; format: toxicity, cell-based; conditions: read-out: Ratio CC50/EC50
[3] = Selectivity index, ratio of CC50 for human TZM-bl cells to EC50 for Human immunodeficiency virus 1 A17 infected in human TZM-bl cells; format: toxicity, cell-based; conditions: read-out: Ratio CC50/EC50
[4] = Selectivity index, ratio of CC50 for human MT4 cells to EC50 for Human immunodeficiency virus 1 A17 infected in human MT4 cells; format: toxicity, cell-based; conditions: read-out: Ratio CC50/EC50
[5] = test system: Human immunodeficiency virus 1; assay: Antiviral activity against NNRTI-resistant Human immunodeficiency virus 1 A17 double mutant infected in human MT4 cells assessed decrease in p24 level after 7 days by ELISA; format: functional, organism-based; conditions: Human immunodeficiency virus 1, A17, MT4, 168 h
Procedure, shortened: (§1)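 MT4 cells (4×10^4/well) were infected with 200 TCID50 HIV-1 and held 2 h at 37 °C, then serially diluted compound was added. […] The K103N and Y181C viruses came from transfecting RT-mutant plasmids into 293T/17 cells.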

[6] = test system: Human immunodeficiency virus 1; assay: Antiviral activity against NNRTI-resistant Human immunodeficiency virus 1 A17 double mutant infected in human TZM-bl cells assessed decrease in p24 level after 7 days by ELISA; format: functional, organism-based; conditions: Human immunodeficiency virus 1, A17, TZM-bl, 168 h
[7] = test system: Human immunodeficiency virus 1; assay: Antiviral activity against NNRTI-resistant Human immunodeficiency virus 1 harboring reverse transcriptase Y181C mutation infected in human MT4 cells assessed decrease in p24 level after 7 days by ELISA; format: functional, organism-based; conditions: Human immunodeficiency virus 1, MT4, 168 h; procedure, shortened: as §1
[8] = test system: Human immunodeficiency virus 1; assay: Antiviral activity against NNRTI-resistant Human immunodeficiency virus 1 harboring reverse transcriptase Y181C mutation infected in human TZM-bl cells assessed decrease in p24 level after 7 days by ELISA; format: functional, organism-based; conditions: Human immunodeficiency virus 1, TZM-bl, 168 h
[9] = test system: Human immunodeficiency virus 1; assay: Antiviral activity against NNRTI-resistant Human immunodeficiency virus 1 harboring reverse transcriptase K103N mutation infected in human MT4 cells assessed decrease in p24 level after 7 days by ELISA; format: functional, organism-based; conditions: Human immunodeficiency virus 1, MT4, 168 h; procedure, shortened: as §1
[10] = Cytotoxicity against human TZM-bl cells; format: cell-based
[11] = test system: Human immunodeficiency virus 1; assay: Antiviral activity against Human immunodeficiency virus 1 SF33 infected in human TZM-bl cells assessed decrease in p24 level after 7 days by ELISA; format: functional, organism-based; conditions: Human immunodeficiency virus 1, SF33, TZM-bl, 168 h
[12] = test system: Human immunodeficiency virus 1; assay: Antiviral activity against NNRTI-resistant Human immunodeficiency virus 1 harboring reverse transcriptase K103N mutation infected in human TZM-bl cells assessed decrease in p24 level after 7 days by ELISA; format: functional, organism-based; conditions: Human immunodeficiency virus 1, TZM-bl, 168 h
[13] = Cytotoxicity against human MT4 cells after 3 days by XTT assay; format: cell-based
Procedure, shortened: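 Graded compound concentrations added to MT4 cells (5×10^4/well) for 3 days at 37 °C. CCK-8 reagent then added for 4 h at 37 °C to develop the XTT formazan product, and absorbance read at 450 nm. CC50 derived from percent cytotoxicity.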

[14] = test system: Human immunodeficiency virus 1; assay: Antiviral activity against Human immunodeficiency virus 1 SF33 infected in human MT4 cells assessed decrease in p24 level after 7 days by ELISA; format: functional, organism-based; conditions: Human immunodeficiency virus 1, SF33, MT4, 168 h
Procedure, shortened: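 MT4 cells (4×10^4/well) infected with 200 TCID50 of HIV-1 for 2 h at 37 °C, then serial dilutions of compound added. After 7 days at 37 °C, p24 measured in a commercial ELISA.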

[15] = Selectivity index, ratio of CC50 for human MT4 cells to EC50 for Human immunodeficiency virus 1 SF33 infected in human MT4 cells; format: toxicity, cell-based; conditions: read-out: Ratio CC50/EC50
[16] = target: Human immunodeficiency virus type 1 reverse transcriptase (Human immunodeficiency virus 1) (UniProt Q72547); assay: Ratio of nevirapine IC50 to compound IC50 for HIV1 reverse transcriptase
[17] = target: Human immunodeficiency virus type 1 reverse transcriptase (Human immunodeficiency virus 1) (UniProt Q72547); assay: Ratio of TNK651 IC50 to compound IC50 for HIV1 reverse transcriptase

| IC50 [1] | SMILES | selectivity ratio [2] | selectivity ratio [3] | selectivity ratio [4] | EC50 [5] | EC50 [6] | CC50 [10] | EC50 [11] | CC50 at 72 h [13] | EC50 [14] | selectivity ratio [15] | also measured |
| --- | --- | --- | --- | --- | --- | --- | --- | --- | --- | --- | --- | --- |
| 81000 nM | CCOC(=O)c1c(OC2CCCCC2)cc(Cc2ccccc2)[nH]c1=O | – | – | – | – | – | – | – | – | – | – | – |
| > 100000 nM | CCOC(=O)c1c(OC2CCCCCC2)cc(Cc2ccccc2)[nH]c1=O | – | – | – | – | – | – | – | – | – | – | – |
| 5290 nM | CCOC(=O)c1c(OC2CCCCC2C)cc(Cc2ccccc2)[nH]c1=O (mixture of isomers) | – | – | – | – | – | – | – | – | – | – | – |
| > 100000 nM | CCOC(=O)c1c(OC2CCCCC2Cl)cc(Cc2ccccc2)[nH]c1=O (mixture of isomers) | – | – | – | – | – | – | – | – | – | – | – |
| 32900 nM | CCOC(=O)c1c(OC2CCC(C)CC2)cc(Cc2ccccc2)[nH]c1=O (mixture of isomers) | – | – | – | – | – | – | – | – | – | – | – |
| 73500 nM | CCOC(=O)c1c(OC2CC(C)CC(C)C2)cc(Cc2ccccc2)[nH]c1=O (mixture of isomers) | – | – | – | – | – | – | – | – | – | – | – |
| > 100000 nM | CCOC(=O)c1c(OC2CC(C)CC(C)(C)C2)cc(Cc2ccccc2)[nH]c1=O (mixture of isomers) | – | – | – | – | – | – | – | – | – | – | – |
| 59300 nM | CC1CCCCC1Oc1cc(Cc2ccccc2)[nH]c(=O)c1 (mixture of isomers) | – | – | – | – | – | – | – | – | – | – | – |
| 1210 nM | CC1CCCCC1Oc1cc(Cc2ccccc2)[nH]c(=O)c1Br (mixture of isomers) | – | – | – | – | – | – | – | – | – | – | – |
| 590 nM | CC1CCCCC1Oc1cc(Cc2ccccc2)[nH]c(=O)c1I (mixture of isomers) | – | – | – | – | – | – | – | – | – | – | – |
| 410 nM | CC(C)c1c(OC2CCCCC2C)cc(Cc2ccccc2)[nH]c1=O (mixture of isomers) | – | – | – | – | – | – | – | – | – | – | – |
| > 100000 nM | CCOC(=O)c1c(OC2CCCCC2C)cc(CCc2ccccc2)[nH]c1=O (mixture of isomers) | – | – | – | – | – | – | – | – | – | – | – |

More lines, now with the values behind:

| SMILES | IC50 [1] | selectivity ratio [2] | selectivity ratio [3] | selectivity ratio [4] | EC50 [5] | EC50 [6] | CC50 [10] | EC50 [11] | CC50 at 72 h [13] | EC50 [14] | selectivity ratio [15] | also measured |
| --- | --- | --- | --- | --- | --- | --- | --- | --- | --- | --- | --- | --- |
| CCOC(=O)c1c(OC2CCCC2)cc(Cc2ccccc2)[nH]c1=O | > 100000 nM | – | – | – | – | – | – | – | – | – | – | – |
| CC(C)c1c(Cc2ccccc2)n(COCc2ccccc2)c(=O)[nH]c1=O | 88 nM | 2990 | < 6 | < 8 | > 10 µM | > 10 µM | 65.8 µM | 22 nM | – | – | – | EC50 [7]: > 10000 nM; EC50 [8]: > 10000 nM; EC50 [9]: 2400 nM; EC50 [12]: > 10000 nM |
| CCOC(=O)c1c(OC2CCCC(C)C2)cc(Cc2ccccc2)[nH]c1=O (mixture of isomers) | 19800 nM | – | – | – | – | – | – | – | – | – | – | – |
| CCOC(=O)c1c(OC2C(C)CCCC2C)cc(Cc2ccccc2)[nH]c1=O (mixture of isomers) | 37100 nM | – | – | – | – | – | – | – | – | – | – | – |
| CC(C)c1c(OC2CCCCC2C)cc(Cc2ccc(F)cc2)[nH]c1=O (mixture of isomers) | 130 nM | 2860 | < 7 | < 6 | > 10 µM | > 10 µM | 74.5 µM | 26 nM | 64.6 µM | 23 nM | 2810 | – |
| CC(C)c1c(OC2CCCCC2C)cc(Cc2ccc(Cl)cc2)[nH]c1=O (mixture of isomers) | 160 nM | 4720 | < 10 | 8 | 10.4 µM | > 10 µM | 109 µM | 23 nM | 84 µM | 10 nM | 8400 | – |
| COc1ccc(Cc2cc(OC3CCCCC3C)c(C(C)C)c(=O)[nH]2)cc1 (mixture of isomers) | 33 nM | 26500 | < 13 | 155 | 0.479 µM | > 10 µM | 132 µM | 5 nM | 74.5 µM | 6 nM | 12400 | – |
| Cc1ccc(Cc2cc(OC3CCCCC3C)c(C(C)C)c(=O)[nH]2)cc1 (mixture of isomers) | 59 nM | 1740 | < 9 | < 11 | > 10 µM | > 10 µM | 99 µM | 57 nM | 112 µM | 6 nM | 18700 | – |
| CC1CCCCC1Oc1cc(CCc2ccccc2)[nH]c(=O)c1Br (mixture of isomers) | 650 nM | – | < 8 | 23 | 4.32 µM | > 10 µM | 83.1 µM | 92 nM | 100 µM | 3 nM | 33400 | – |
| CC1CCCCC1Oc1cc(CCc2ccccc2)[nH]c(=O)c1I (mixture of isomers) | 150 nM | > 5660 | 307 | > 1070 | 0.281 µM | 0.978 µM | > 300 µM | 53 nM | > 300 µM | 17 nM | > 17600 | EC50 [7]: 170 nM; EC50 [8]: 296 nM; EC50 [9]: 17 nM; EC50 [12]: 100 nM |
| CC(C)c1c(OC2CCCCC2C)cc(CCc2ccccc2)[nH]c1=O (mixture of isomers) | 10 nM | 3180 | 191 | 73 | 2.75 µM | 0.6 µM | 114 µM | 36 nM | 201 µM | 7 nM | 28800 | – |
| CC(C)c1c(O[C@H]2CCCC[C@@H]2C)cc(CCc2ccccc2)[nH]c1=O (racemic) | 3 nM | > 33300 | 2160 | > 3330 | 0.09 µM | 0.139 µM | > 300 µM | 9 nM | > 300 µM | 4 nM | > 75000 | EC50 [7]: 190 nM; EC50 [8]: 63 nM; EC50 [9]: 18 nM; Ratio IC50 [16]: 1480; Ratio IC50 [17]: 29; EC50 [12]: 75 nM |
| CC(C)c1c(O[C@H]2CCCC[C@H]2C)cc(CCc2ccccc2)[nH]c1=O (racemic) | 1310 nM | 1390 | < 18 | < 8 | > 10 µM | > 10 µM | 189 µM | 136 nM | 87.9 µM | 68 nM | 1290 | – |
| Cc1ccnc2c1NC(=O)c1cccnc1N2C1CC1 [NEVIRAPINE] | – | – | – | – | > 10 µM | > 10 µM | 204 µM | 190 nM | – | – | – | EC50 [7]: > 10000 nM; EC50 [8]: > 10000 nM; EC50 [9]: > 10000 nM; EC50 [12]: > 10000 nM |
